What was measured:
Homo sapiens [1] = species: Homo sapiens; test: Inhibition of human Lymphocyte proliferation. The IC50 values were determined by interpolation using cubic spline determination.; type: functional
How it was run: (§1)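 Human PBMC are isolated on Ficoll from heparinized blood and plated at 2 × 10^5 cells/well in RPMI-1640 with 5% FCS. Cells are stimulated with PHA (10 μg/mL final) and given compound at time 0, at 4-6 concentrations between 0.001 and 20 μM (tested to 10 μM). Cultures run in quadruplicate for 72 h at 37 °C, 7% CO2, with [3H]thymidine (0.5 μCi/well) for the last 6 h. IC50 by cubic-spline interpolation of the means.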

[2] = target: T1, Inosine-5'-monophosphate dehydrogenase 2 (Homo sapiens, UniProt P12268); test: Inhibition of human recombinant inosine monophosphate dehydrogenase type II.
How it was run: (§2)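 Reactions are run either at pH 7.4 (0.1 M K phosphate, 0.5 M KCl, 3 mM EDTA, 10 μg/mL BSA) or at pH 8.0 (0.1 M Tris-HCl, 0.1 M KCl, 3 mM EDTA, 100 μg/mL BSA). DMSO ≤10%, compounds tested up to 100 μM. IC50 from fit of fractional activity = V0/[(I/IC50)^n + 1].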

Homo sapiens [3] = species: Homo sapiens; test: Inhibition of human Lymphocyte proliferation. The IC50 values were determined by interpolation using the cubic spline determination at 10 uM; type: functional; how it was run: as §1
[4] = target: T1, Inosine-5'-monophosphate dehydrogenase 2; test: Inhibition of human recombinant type II Inosine Monophosphate Dehydrogenase at 100 uM; how it was run: as §2
Mus musculus [5] = test: Tested for the inhibition of murine PFC response at 100 mg/kg dose; type: functional
[6] = target: T1, Inosine-5'-monophosphate dehydrogenase 2; test: Inhibition of human recombinant type II Inosine Monophosphate Dehydrogenase. at pH 8.0
How it was run: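 Recombinant human type II IMPDH (12.5-25 pmol) in 0.1 M Tris-HCl pH 8.0, 0.1 M KCl, 3 mM EDTA, 100 μg/mL BSA. […] IC50 fitted with a Hill equation, fractional activity = V0/[(I/IC50)^n + 1].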

Mus musculus [7] = test: Tested for the inhibition of murine PFC response at 12.5 mg/kg dose; type: functional
Mus musculus [8] = test: Tested for the inhibition of murine PFC response at 25 mg/kg dose; type: functional
Mus musculus [9] = test: Tested for the inhibition of murine PFC response at 6.25 mg/kg dose; type: functional
Mus musculus [10] = test: Tested for the inhibition of murine PFC response at 50 mg/kg dose; type: functional
Mus musculus [11] = species: Mus musculus; test: Effective dose was measured in mice as concentration required to inhibit 50% inhibition of Murine PFC response; type: functional
How it was run: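 Jerne plaque assay in female C3H or CD-1 mice immunized ip with SRBC on day 0, with oral daily dosing over the next 4 days. Splenic PFC per 10^6 WBC counted on day 4. ED50 read graphically from the dose-inhibition data.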

Homo sapiens [12] = species: Homo sapiens; test: Compound was tested for inhibition of human Lymphocyte proliferation. The IC50 values were determined by interpolation using the cubic spline determination at 10 uM; type: functional; how it was run: as §1

SMILES | IC50 (Homo sapiens [1]) | IC50 [2] | other results
COc1c(C)c(C)c(C#N)c(N)c1C/C=C(\C)CCC(=O)O | 4100 nM | 14800 nM | 
COc1c(C)c(C)c(Cl)c(Cl)c1C/C=C(\C)CCC(=O)O |  |  | IC50 (Homo sapiens [3]): > 10000 nM; IC50 [4]: 557 nM
COc1c(C)c(C)c(Cl)c(F)c1C/C=C(\C)CCC(=O)O | 7500 nM | 437 nM | inhibition in vivo at 100 mg/kg (Mus musculus [5]): 0%
COc1c(C)c(C)c(C#N)c(Cl)c1C/C=C(\C)CCC(=O)O |  |  | IC50 (Homo sapiens [3]): > 10000 nM; IC50 [4]: 681 nM
COc1c(C)c(C)c(F)c(O)c1C/C=C(\C)CCC(=O)O | 4100 nM | 1080 nM | 
COc1c(C)c(C)cc(O)c1C/C=C(\C)CCC(=O)O |  | 51800 nM | 
COc1c(C)c(C)c(C)c(O)c1C/C=C(\C)CCC(=O)O | 3700 nM | 959 nM | 
COc1c(C#N)c2c(c(O)c1C/C=C(\C)CCC(=O)O)C(=O)OC2 | > 10000 nM |  | IC50 [6]: > 100000 nM
COc1c(C)c(C)c(Cl)c(C)c1C/C=C(\C)CCC(=O)O |  |  | IC50 (Homo sapiens [3]): > 10000 nM; IC50 [4]: 1700 nM
CCOc1c(C)c2c(c(O)c1C/C=C(\C)CCC(=O)O)C(=O)OC2 | 430 nM |  | IC50 [6]: 89.8 nM
COc1c(C)c(C)c(Cl)c(O)c1C/C=C(\C)CCC(=O)O | 200 nM | 33.5 nM | inhibition in vivo at 12.5 mg/kg (Mus musculus [7]): 0%; inhibition in vivo at 25 mg/kg (Mus musculus [8]): 0%; inhibition in vivo at 100 mg/kg (Mus musculus [5]): 83%
C/C(=C\Cc1c(O)c2c(c(C)c1C1CC1)COC2=O)CCC(=O)O | 340 nM | 50.7 nM | 
COc1c(Br)c2c(c(O)c1C/C=C(\C)CCC(=O)O)C(=O)OC2 | 4000 nM |  | IC50 [6]: 975 nM
COc1c(C/C=C(\C)CCC(=O)O)cc(SC)c(C)c1C |  |  | IC50 (Homo sapiens [3]): > 10000 nM; IC50 [4]: 52300 nM
COc1c(C)c(C)c(I)c(O)c1C/C=C(\C)CCC(=O)O | 4900 nM | 592 nM | 
COc1c(C)c2c(c(O)c1C/C=C(\C)CCC(=O)O)C(=O)OCC2 | 8600 nM |  | IC50 [6]: 644 nM

SMILES | IC50 (Homo sapiens [1]) | IC50 [2] | other results
COc1c(C/C=C(\C)CCC(=O)O)cc(Cl)c(C)c1C | 6700 nM | 537 nM | 
COc1c(C/C=C(\C)CCC(=O)O)cc(N)c(C)c1C |  | 17000 nM | 
C/C(=C\Cc1c(O)c2c(c(C)c1-c1ccccc1)COC2=O)CCC(=O)O | 2800 nM | 130 nM | 
C/C(=C\Cc1cc(C)c2c(c1O)C(=O)OC2)CCC(=O)O |  |  | IC50 [6]: 6960 nM
COc1c(C)c(C)c([N+](=O)[O-])c(O)c1C/C=C(\C)CCC(=O)O |  | 184 nM | 
COc1c(C)c2c(c(O)c1C/C=C(\C)CCC(=O)O)C(=O)CC2 | 830 nM | 140 nM | 
C/C(=C\Cc1c(C)c(C)c(C)c(Br)c1N)CCC(=O)O |  | 763 nM | 
COc1c(C)c2c(c(O)c1C/C=C(\C)CCC(=O)O)C(=O)OC2 [MYCOPHENOLIC ACID] | 58 nM |  | inhibition in vivo at 12.5 mg/kg (Mus musculus [7]): 20%; inhibition in vivo at 25 mg/kg (Mus musculus [8]): 36%; inhibition in vivo at 6.25 mg/kg (Mus musculus [9]): 16%; inhibition in vivo at 50 mg/kg (Mus musculus [10]): 81%; ED50 (Mus musculus [11]): 33 mg/kg
CO/N=C/c1c(C)c(C)c(OC)c(C/C=C(\C)CCC(=O)O)c1O |  |  | IC50 (Homo sapiens [12]): > 10000 nM; IC50 [4]: 52800 nM
COc1c(C/C=C(\C)CCC(=O)O)c(O)c2c(c1C(N)=O)COC2=O | > 10000 nM |  | IC50 [6]: > 100000 nM
COc1c(C)c(C)c(C#N)c(O)c1C/C=C(\C)CCC(=O)O | 1700 nM | 534 nM | 
COc1cc2c(c(O)c1C/C=C(\C)CCC(=O)O)C(=O)OC2 |  |  | IC50 [6]: 515 nM
COc1c(C)c2c(c(O)c1C/C=C(\C)CCC(=O)O)C(=O)SC2 | 1700 nM | 121 nM | 
C/C(=C\Cc1c(C)c(C)c2c(c1O)C(=O)OC2)CCC(=O)O | 250 nM |  | IC50 [6]: 18.6 nM; inhibition in vivo at 50 mg/kg (Mus musculus [10]): 45%
COc1c(C)c(C)c(Br)c(N)c1C/C=C(\C)CCC(=O)O | 4100 nM | 462 nM | inhibition in vivo at 100 mg/kg (Mus musculus [5]): 30%
COc1c(C)c(C)c(Br)c(O)c1C/C=C(\C)CCC(=O)O | 280 nM | 36.7 nM | inhibition in vivo at 100 mg/kg (Mus musculus [5]): 5%

From ChEMBL document CHEMBL1129445 (J Med Chem, 1996)
